Legend:
STZ-induced T1DM [1] = assay type: in vivo; conditions: glibenclamide group (2.5 mg/kg), STZ induced mice
Outline: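 Swiss albino mice (20 ± 5 g, either sex) were given STZ 40 mg/kg i.p. for 5 days; mice with fasting glucose >220 mg/dl were taken as diabetic (18/group). They were dosed orally once daily for 2 weeks. Tail-vein glucose (glucometer) and body weight were recorded at intervals; weight loss was taken as day 1 versus pre-sacrifice weight. Liver and kidneys were weighed at sacrifice for organ index.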

gut microbiota = test: 16S rRNA gene sequencing of caecal content, STZ induced diabetic rats; assay type: in vivo; conditions: STZ + Gli (2.5 mg/kg)
3T3-L1 adipocyte = test: Glucose consumption in 3T3-L1 adipocyte; assay type: cell-based
STZ-induced T1DM [2] = test: Pancreatic islet mass and pancreas histopathology in STZ-induced T1DM; assay type: in vivo, mice
Outline: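 STZ-diabetic mice (40 mg/kg i.p. × 5 days; glucose >220 mg/dl) were gavaged daily for 2 weeks with test compound at 10 or 20 mg/kg, or glibenclamide 2.5 mg/kg. Pancreas was formalin-fixed, paraffin-embedded, cut at 5 µm and stained with H&E. Islet mass was calculated as pancreas weight × relative β-cell area on slides; ANOVA versus model group.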

3T3-L1 preadipocyte = 3T3-L1 preadipocyte differentiation; assay type: cell-based; conditions: Oil Red O, TG content; vs induced control
Outline: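 3T3-L1 cells seeded at 2×10^4 cells/mL in 6-well plates. Differentiation was induced in DMEM with insulin (10 µg/mL), IBMX (0.5 mM), dexamethasone (1 µM) and 10% FBS for 48 h, then DMEM with insulin and FBS, then basic medium changed every 48 h. Test compound (12.5, 25, 50 µg/mL) was present throughout. Lipid droplets stained with Oil Red O 10 days after induction.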

Question: Which renal index (STZ-induced T1DM [1]) does the source give for COc1ccc(Cl)cc1C(=O)NCCc1ccc(S(=O)(=O)NC(=O)NC2CCCCC2)cc1 [Glibenclamide, glibenclamide] here?
Answer: The renal index was 1.41 ± 0.13.

Question: What about the “Actinobacteria, 16S rRNA gene sequencing of caecal content” value (gut microbiota) of the same compound?
Answer: The value was 0.35 ± 0.03.

Question: And the “Bacteroidates, 16S rRNA gene sequencing of caecal content” value (gut microbiota)?
Answer: Its value is 0.28 ± 0.05.

Question: And the “Bacteroidetes, 16S rRNA gene sequencing of caecal content” value (gut microbiota)?
Answer: The value was 0.23 ± 0.09.

Question: And the “Bifldobacteriales, 16S rRNA gene sequencing of caecal content” value (gut microbiota)?
Answer: Its value is 0.5 ± 0.04.

Question: And the “Burkholderiaies, 16S rRNA gene sequencing of caecal content” value (gut microbiota)?
Answer: Its value is 0.34 ± 0.04.

Question: What about the “Campylobacterioles, 16S rRNA gene sequencing of caecal content” value (gut microbiota) of the same compound?
Answer: The value was 0.61 ± 0.09.

Question: And the “Clostridiales, 16S rRNA gene sequencing of caecal content” value (gut microbiota)?
Answer: The value was 0.29 ± 0.05.

Question: What about the “Coriobacteriales, 16S rRNA gene sequencing of caecal content” value (gut microbiota) of the same compound?
Answer: Its value is 0.32 ± 0.09.

Question: What about the “Cyanobacteria, 16S rRNA gene sequencing of caecal content” value (gut microbiota) of the same compound?
Answer: The value was 0.3 ± 0.07.

Question: And the “Desulfovibrionales, 16S rRNA gene sequencing of caecal content” value (gut microbiota)?
Answer: The value was 0.25 ± 0.06.

Question: What about the “Enterobacteriales, 16S rRNA gene sequencing of caecal content” value (gut microbiota) of the same compound?
Answer: The value was 0.3 ± 0.06.

Question: What about the “Eryslpelotrichales, 16S rRNA gene sequencing of caecal content” value (gut microbiota) of the same compound?
Answer: Its value is 0.5 ± 0.07.

Question: And the “Firmicutes, 16S rRNA gene sequencing of caecal content” value (gut microbiota)?
Answer: Its value is 0.22 ± 0.07.

Question: What about the “Lactibacllales, 16S rRNA gene sequencing of caecal content” value (gut microbiota) of the same compound?
Answer: Its value is 0.25 ± 0.03.

Question: What about the “Proteobacteria, 16S rRNA gene sequencing of caecal content” value (gut microbiota) of the same compound?
Answer: The value was 0.28 ± 0.04.

Question: What about the “Selenomonadales, 16S rRNA gene sequencing of caecal content” value (gut microbiota) of the same compound?
Answer: Its value is 0.16 ± 0.03.

Question: What about the “Verrucomicrobia, 16S rRNA gene sequencing of caecal content” value (gut microbiota) of the same compound?
Answer: The value was 0.21 ± 0.07.

Question: What about the “Verrucomicrobiales, 16S rRNA gene sequencing of caecal content” value (gut microbiota) of the same compound?
Answer: Its value is 0.36 ± 0.08.

Question: What about the “Glucose consumption (in words)” value (3T3-L1 adipocyte) of the same compound?
Answer: The value was “significantly increased”.

Question: What about the Glucose consumption (3T3-L1 adipocyte; 1 µg/mL) of the same compound?
Answer: The Glucose consumption was 12.62 ± 0.67 mmol/L.

Question: And the pancreas histopathology (STZ-induced T1DM [2]; STZ induced type I DM)?
Answer: Its pancreas histopathology is “almost similar histopathology effect”.

Question: What about the β-cell mass (STZ-induced T1DM [2]; glibenclamide group (2.5 mg/kg), STZ induced mice) of the same compound?
Answer: Its β-cell mass is 1.5 ± 0.02.

Question: What about the 3T3-L1 preadipocyte differentiation (3T3-L1 preadipocyte) of the same compound?
Answer: Its 3T3-L1 preadipocyte differentiation is “significant differentiation”.

Reference: PMC6923438 (Saudi Journal of Biological Sciences, 2019)
